Shown are actives, neighbours in structure and some others; about 4% of the full set was active somewhere.
FN deposition inh: inhibitors of fibronectin matrix deposition, primary screen, AH1F cells, Alexa488-fibronectin fluorescence, plate reader. 350,000 compounds, 0.086% hits. inhibition, % at 12.6 µM. AH1F fibroblasts, overnight;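 active means mean inhibition across replicates of 30% or more, regardless of how many single replicates reach that level; inconclusive means mean under 30% yet at least half of replicates reach 30%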;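 further: positive control wells lacked labelled fibronectin entirely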
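Assay system: AH1F fibroblasts / Quantity: 10000 cells per well / Medium: DMEM plus 2% serum, read in PBS / Reagent: labelled fibronectin 24 nM / Dosing: single dose, pinned / Times: 1 h cell attachment, overnight exposure to compound and label / Signal: fluorescence, ex 485 nm, em 525 nm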
rRNA inh HTS: reduced GFP signal of wild-type E. coli, primary screen, bacterial rRNA inhibitor project, GFP/RFP fluorescence, OD600, single point; E. coli WT GFP vs humanized-ribosome RFP mutants, 24 h; hits give low values; DMSO median 0, no signal -100; GFP signal change (wild-type ribosome), % (no concentration beside the values); 350,000 compounds, 1.6% hits; AID 720706, 2013;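 active means significant combined selectivity score with lowered wild-type GFP, culture density cut under 30%, mutant RFP and density less affected; inactive means any of these conditions unmet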
SIRT5 block: SIRT5 desuccinylase inhibitors, primary screen, biochemical, fluorescence imaging, single point, set 5; NAD-dependent protein deacylase sirtuin-5, mitochondrial (Homo sapiens), Q9NXA8; Purified SirT5, succinyl-peptide AMC, trypsin-coupled fluorescence; inhibition, % at 15 µM; 330,000 compounds, 1.1% hits; in the data active means inhibition above about 15%; inconclusive means no clear call, values can overlap the other calls
Target sequence (Q9NXA8 whole entry, looked up): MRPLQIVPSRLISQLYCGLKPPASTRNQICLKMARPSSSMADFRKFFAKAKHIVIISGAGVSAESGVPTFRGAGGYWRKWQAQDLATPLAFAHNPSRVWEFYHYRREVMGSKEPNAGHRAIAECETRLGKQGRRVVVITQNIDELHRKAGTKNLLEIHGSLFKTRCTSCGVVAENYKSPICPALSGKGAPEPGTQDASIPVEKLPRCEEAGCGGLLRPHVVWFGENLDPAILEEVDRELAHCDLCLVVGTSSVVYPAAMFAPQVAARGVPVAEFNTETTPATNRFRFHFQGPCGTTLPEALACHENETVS
FGF22 binding: binders of human FGF22 protein, primary screen, FGF22 synaptogenesis inhibitor project, biophysical, thermal shift, single point | Fibroblast growth factor 22 (Homo sapiens), Q9HCT0 | 340,000 compounds, 1.5% hits | recombinant FGF22 thermal shift, SYPRO orange fluorescence; percent of sucrose octasulfate shift, DMSO zero | activity (Tm shift, normalised), % at 9.99 µM;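 active means mean Tm shift, scaled 0 neutral to 100 positive control, at about 1.3% or above, every replicate too, limit read from the data; inconclusive means no clear call, values can overlap the other calls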
Target sequence (Q9HCT0 whole entry, looked up): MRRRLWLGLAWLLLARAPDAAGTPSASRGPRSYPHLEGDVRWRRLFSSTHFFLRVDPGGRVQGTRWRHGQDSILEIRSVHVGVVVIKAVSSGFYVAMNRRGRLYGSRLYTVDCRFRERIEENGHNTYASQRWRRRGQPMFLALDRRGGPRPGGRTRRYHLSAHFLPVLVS
E-sel inducer: E-selectin induction in HUVECs, primary screen, imaging, HUVEC, immunofluorescence imaging, single point. P16581. normalized: neutral wells 0, TNF-alpha wells 100. activation, % at 7.58 µM. 260,000 compounds, 0.37% hits;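 active means mean E-selectin-positive cell signal at least 10% of the positive control, reached in at least 60% of replicates, without over 20% cell loss; inconclusive means no rule given, readout overlaps actives, possibly toxicity-flagged; inactive means the rest, including those meeting only one limit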
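material = human umbilical vein endothelial cells (HUVEC), E-selectin induction | quantity = 3,000 cells/well | medium = EGM-2 growth medium on 0.1% gelatin-coated wells | technique = immunofluorescence imaging | read-out basis = % PE-positive cells | control set = TNF-alpha positive control, DMSO neutral control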
C2C12 statin: suppressors of statin myotoxicity in C2C12 myotubes, primary screen, cell-based, single point, plate reader; AID 602340, 2012; rescue of ATP level, % at 7.49 µM; 330,000 compounds, 0.78% hits; C2C12 myotubes + simvastatin, ATP luminescence, 48 h; scaled: DMSO 0, geranylgeraniol control 100;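 active means mean ATP rescue above about 67%, or every replicate alone reaching that limit, limit read from the data, passing the limit was not always enough; inconclusive means no clear call, values can overlap the other calls; inactive means mean under the limit and some replicate under it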;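 further: myotubes were challenged with 10 µM simvastatin during compound exposure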
Active calls of the source: *; u = inconclusive; x = no result given.

SMILES | FN deposition inh | rRNA inh HTS | SIRT5 block | FGF22 binding | E-sel inducer | C2C12 statin
COc1ccc(NC(=O)N(C)C[C@H]2OCCCC[C@H](C)Oc3ccc(NC(=O)c4ccccc4)cc3C(=O)N([C@@H](C)CO)C[C@@H]2C)cc1 | -4.5 | -4.7 | 7.9 | -0.1 | 0.6 | x
CC(=O)c1ccc2c(c1)C1C=CCC1C(C(=O)O)N2 (centres undefined) | x | 7.0 | 32.2* | 43.7* | -0.8 | x
COC(=O)c1cc(=O)[nH]c(SCc2cccc(C)c2)n1 | -1.1 | 2.5 | -0.3 | -0.1 | -0.3 | 16.8
CC(=O)N(C)C[C@@H]1Oc2cc(C#Cc3ccccn3)ccc2S(=O)(=O)N([C@H](C)CO)C[C@@H]1C | x | 2.0 | 1.2 | -0.1 | 70.4* | 8.5
C[C@H](CO)N1C[C@H](C)[C@H](CN(C)S(=O)(=O)c2cccs2)Oc2c(NC(=O)C3CCCCC3)cccc2C1=O | -9.0 | -6.4 | 17.4* | -0.3 | -0.1 | -76.0
Cc1ccc(C(c2nnnn2C(C)(C)C)N2CCC(C)CC2)cc1 (centres undefined) | 3.0 | x | x | x | x | -7.6
COc1ccccc1N1CCN(CC(=O)Nc2c(C)n(C)n(-c3ccccc3)c2=O)CC1 | 4.4 | 3.6 | 29.0* | -0.2 | 2.1 | 3.4
C[C@H](CO)N1C[C@H](C)[C@@H](CN(C)C(=O)Nc2cc(F)ccc2F)Oc2cc(C#CC3CCCC3)ccc2S1(=O)=O | x | x | 9.5 | 0.1 | x | 8.1
COc1cccc(CNC[C@H]2O[C@@H](n3cnc(C(N)=O)n3)[C@H](O)[C@@H]2O)c1OCc1ccc(F)cc1Cl | -1.7 | 8.2 | x | -0.3 | 0.1 | 5.8
CC(C)c1ccc(OCC(=O)NCc2ccccc2)cc1 | 0.5 | -22.2* | -3.3 | 0.1 | 0.2 | 4.0
CC(=O)/C=C1/C(=O)Nc2ccccc21 | -7.6 | 5.1 | -3.6 | 43.7* | 10.3 | x
C[C@H]1CN([C@@H](C)CO)C(=O)c2cc(NS(=O)(=O)c3ccc(Cl)cc3)ccc2O[C@H]1CN(C)CC1CC1 | x | 3.1 | 5.6 | -0.9 | -0.4 | 2.2
O=C(Nc1ccccc1)n1cc(-c2ccccn2)c(N2CCOCC2)n1 | -2.5 | -0.4 | 0.7 | 44.1* | x | x
Cc1noc(C)c1COC(=O)C(c1ccccc1)c1ccccc1 | -2.2 | -27.8 | 15.7* | 0.3 | -1.4 | x
C(=N/Nc1nccs1)/c1cccnc1 | 2.4 | 6.1 | 19.2* | 0.4 | x | x
O=C1SCCN1N=Cc1ccc([N+](=O)[O-])o1 | 1.7 | 5.3 | 22.3* | -0.4 | 1.9 | 9.7
CC[N+](CC)(CC#Cc1ccccc1)CC#Cc1ccccc1 | -11.6 | -44.6* | 6.8 | 0.2 | 1.3 | x
CC(C)(C)C(=O)Nc1ccccc1N1CCN(C(=O)c2ccc(Cl)cc2)CC1 | -10.1 | x | x | x | -0.7 | 126.5*
Cn1ccnc1Sc1ccccc1[N+](=O)[O-] | 3.3 | 23.8 | -1.4 | 43.3* | x | x
COc1ccccc1NC(=O)/C(C#N)=C/c1c(C)nn(-c2ccc(F)cc2)c1Cl | 1.8 | 19.1 | 1.3 | 43.2* | -0.2 | x
COc1ccc(-c2nn(-c3ccccc3)cc2C(=O)OCC(=O)c2ccc(C)c([N+](=O)[O-])c2)cc1 | -2.6 | x | 0.3 | 42.9* | x | x
COc1ccc(OC)c(S(=O)(=O)NCC2CCCO2)c1 (centres undefined) | x | x | x | x | x | 7.5
Cc1cccc(Cn2c(N3CCCCC3C)nc3c2c(=O)[nH]c(=O)n3C)c1 (centres undefined) | -3.0 | -49.8 | -2.6 | -0.3 | 0.2 | 119.6*
CCC(=O)Nc1ccc(C(=O)Nc2ccc(Br)cc2F)cc1 | 3.8 | 12.1 | -1.2 | 43.5* | x | -9.9
O=C(Nc1cc(Cl)cc(Cl)c1)N[C@@H]1CC[C@H](CCNS(=O)(=O)c2cccc(F)c2)O[C@@H]1CO | 1.0 | -57.2 | 3.0 | 0.5 | -0.2 | 4.3
SMILES | FN deposition inh | rRNA inh HTS | SIRT5 block | FGF22 binding | E-sel inducer | C2C12 statin
CCOC(=O)Cn1c(=N)n(CCOc2ccc(Br)cc2)c2ccccc21 | -0.3 | -47.5* | 4.3 | -0.1 | 0.0 | 6.1
CC(=O)Nc1cccc(OCCCOc2ccc([N+](=O)[O-])cc2)c1 | -3.5 | 2.6 | -1.4 | -0.2 | 2.1 | x
CCN(C(=O)CN1C(=O)S/C(=C\c2cccc(OC)c2)C1=O)C1CCS(=O)(=O)C1 (centres undefined) | 5.1 | 9.4 | 15.7* | 0.1 | 3.5 | 7.8
O=C(C[C@@H]1C[C@H]2c3cc(NC(=O)C4CCC4)ccc3O[C@H]2[C@H](CO)O1)NCc1ccccc1F | -1.7 | -2.7 | -1.5 | -0.3 | 0.1 | -1.5
O=C(c1nn(-c2ccccc2)c(=O)c2ccccc12)N1CCN(c2ccccn2)CC1 | -6.3 | x | x | x | x | 5.4
Cc1ccc(S(=O)(=O)N(C)C[C@H]2Oc3cc(C#Cc4ccncc4)ccc3S(=O)(=O)N([C@H](C)CO)C[C@@H]2C)cc1 | 2.5 | -2.5 | 17.5* | 0.3 | 0.2 | 10.4
Cc1[nH]n(C2=NCCS2)c(=O)c1N=Nc1cccc(C(F)(F)F)c1 | 1.9 | -24.9* | 3.0 | 0.5 | x | x
CN(Cc1c(C(=O)N/N=C/c2ccccc2)nnn1-c1nonc1N)c1ccccc1 | 0.4 | -27.2* | 0.8 | 0.1 | x | 1.1
Cc1ccc(C)n1-c1ccc(N2CCOCC2)cc1 | -9.3 | x | x | x | x | -8.1
CCc1cc2c(=O)c(-c3nc4ccccc4n3C)coc2c(CN2CCCCC2)c1O | 6.0 | 16.6 | 33.7* | 0.1 | 0.2 | -3.4
COc1ccc2c3c(n(C)c2c1)[C@H](CO)N(S(C)(=O)=O)CC31CN(C(=O)C2CCCC2)C1 | x | -1.4 | -2.6 | -0.1 | 0.2 | x
Cc1ccc(S(=O)(=O)N(C)C[C@H]2Oc3ccc(NC(=O)Nc4c(C)noc4C)cc3CC(=O)N([C@@H](C)CO)C[C@H]2C)cc1 | x | 0.2 | -0.1 | -0.1 | 1.4 | -7.1
C[C@@H]1CN([C@@H](C)CO)C(=O)c2cc(NC(=O)Nc3ccccc3)ccc2O[C@H]1CN(C)C(=O)Nc1ccccc1 | x | -1.9 | -5.5 | -0.6 | 0.3 | -11.0
C[C@@H]1CCCCO[C@@H](CN(C)C(=O)Nc2ccc3c(c2)OCO3)[C@H](C)CN([C@@H](C)CO)C(=O)c2cc(NS(C)(=O)=O)ccc2O1 | x | x | -1.5 | -0.1 | x | x
CCn1ncc(Br)c1C(=O)Nc1cccc(F)c1 | 10.8 | -2.4 | 1.1 | -0.1 | 6.5 | x
O=C(Cc1ccccn1)N1CC2(C1)[C@H](c1ccccc1)[C@H](CO)N2C(=O)c1cccnc1 | x | 1.0 | -3.6 | x | 0.1 | x
COc1ccc(S(=O)(=O)Nc2ccc3c(c2)CC(=O)N([C@@H](C)CO)C[C@H](C)[C@H](CN(C)Cc2ccncc2)O3)cc1 | 3.9 | -2.4 | -0.7 | -0.1 | 0.4 | 4.7

Screening data as filed in PubChem BioAssay.
